Test results as given in ChEMBL document CHEMBL4400546, “A Cinchona Alkaloid Antibiotic That Appears To Target ATP Synthase in Streptococcus pneumoniae” (J Med Chem, 2019).
≈ marks a conversion by molar mass, not a printed value.

Legend:
[1] = Drug metabolism in ICR mouse liver microsomes assessed as (2S,3S,4S,5R,6R)-6-[[4-[(R)-[(1S,2S,4S,5Z)-5-ethylidenequinuclidin-2-yl]-hydroxy-methyl]-6-quinolyl]oxy]-3,4,5-trihydroxy-tetrahydropyran-2-carboxylic acid metabolite formation at 10 uM preincubated with NADPH for 10 mins by LC-MS/MS analysis; type: ADME, Microsome
[2] = Drug level in ICR mouse liver microsomes treated with 6-Cyclobutoxy-(R)-4-[((1S,2S,4S,5E)-5-ethylidene-1-azabicyclo[2.2.2]octan-2-yl)hydroxymethyl]quinoline at 10 uM preincubated with NADPH for 10 mins and measured after 90 mins by LC-MS/MS analysis; type: ADME, Microsome; settings: 1.5 h
[3] = Elimination half life in ICR mouse at 2.5 mg/kg, iv by LC-MS/MS analysis; type: ADME, organism-based; settings: in vivo, read-out: beta t1/2 (converted)
In short: (§1)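 Single-dose PK in male ICR mice, bolus p.o. 25 mg/kg or i.v. 2.5 mg/kg. Plasma concentration followed over time, n = 3. Parameters derived by noncompartmental analysis of the concentration–time curves. Oral bioavailability calculated from AUC.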

[4] = Tmax in ICR mouse at 25 mg/kg, po via bolus administration by LC-MS/MS analysis; type: ADME, organism-based; settings: in vivo
In short: (§2)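 Male ICR mice, single oral bolus at 25 mg/kg. Serum concentration-time profiles (n = 3) analysed by noncompartmental analysis.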

[5] = Drug metabolism in ICR mouse liver microsomes assessed as [6-(cyclobutoxy)-4-quinolyl]-[(1S,2S,4S,5Z)-5-(2-hydroxyethylidene)quinuclidin-2-yl]methanone metabolite formation at 10 uM preincubated with NADPH for 10 mins by LC-MS/MS analysis; type: ADME, Microsome
[6] = Clearance in ICR mouse at 2.5 mg/kg, iv by LC-MS/MS analysis; type: ADME, organism-based; settings: in vivo; in short: as §1
[7] = AUCt in ICR mouse at 25 mg/kg, po via bolus administration by LC-MS/MS analysis; type: ADME, organism-based; settings: in vivo; in short: as §1
[8] = Drug metabolism in ICR mouse liver microsomes assessed as ) 6-(cyclobutoxy)-4-[(R)-hydroxy-[(1S,2S,4S,5Z)-5-(2-hydroxyethylidene)quinuclidin-2-yl]methyl]-1H-quinolin-2-one metabolite formation at 10 uM preincubated with NADPH for 10 mins by LC-MS/MS analysis; type: ADME, Microsome
[9] = AUCt in ICR mouse at 2.5 mg/kg, iv by LC-MS/MS analysis; type: ADME, organism-based; settings: in vivo; in short: as §1
[10] = Volume of distribution at steady state in ICR mouse at 2.5 mg/kg, iv by LC-MS/MS analysis; type: ADME, organism-based; settings: in vivo, read-out: Vdss
In short: (§3)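 Male ICR mice, single i.v. bolus at 2.5 mg/kg. Serum concentration-time curves (n = 3) analysed noncompartmentally to give Tmax and steady-state volume of distribution.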

[11] = tested on: Streptococcus pneumoniae; experiment: Antibacterial activity against Streptococcus pneumoniae D39 after 20 hrs by CLSI-based microdilution method; type: functional; settings: D39, 20 h
[12] = Elimination half life in ICR mouse at 25 mg/kg, po via bolus administration by LC-MS/MS analysis; type: ADME, organism-based; settings: in vivo, read-out: beta t1/2 (converted); in short: as §1
[13] = Tmax in ICR mouse at 2.5 mg/kg, iv by LC-MS/MS analysis; type: ADME, organism-based; settings: in vivo; in short: as §3
[14] = Cmax in ICR mouse at 2.5 mg/kg, iv by LC-MS/MS analysis; type: ADME, organism-based; design: dose 2.5 mg/kg, route intravenous; settings: in vivo; in short: as §1
[15] = Cytotoxicity against human HepG2 cells assessed as reduction in cell viability after 48 hrs by Alamar Blue assay; type: cell-based
[16] = Drug metabolism in ICR mouse liver microsomes at 10 uM preincubated with NADPH for 10 mins and measured after 60 mins by LC-MS/MS analysis; type: ADME, Microsome; settings: read-out: Drug metabolism
[17] = Drug level in ICR mouse liver microsomes treated with 6-Cyclobutoxy-(R)-4-[((1S,2S,4S,5Z)-5-ethylidene-1-azabicyclo-[2.2.2]octan-2-yl)hydroxymethyl]quinoline at 10 uM preincubated with NADPH for 10 mins and measured after 90 mins by LC-MS/MS analysis; type: ADME, Microsome; settings: 1.5 h
[18] = Oral bioavailability in ICR mouse at 25 mg/kg via bolus administration by LC-MS/MS analysis; type: ADME, organism-based; settings: in vivo; in short: as §2
[19] = Drug metabolism in ICR mouse liver microsomes assessed as [(1S,2S,4S,5Z)-5-ethylidenequinuclidin-2-yl]-(6-hydroxy-4-quinolyl)methanone metabolite formation at 10 uM preincubated with NADPH for 10 mins by LC-MS/MS analysis; type: ADME, Microsome
[20] = Cmax in ICR mouse at 25 mg/kg, po via bolus administration by LC-MS/MS analysis; type: ADME, organism-based; design: dose 25 mg/kg, route oral; settings: in vivo; in short: as §1
[21] = Cmax in human; type: ADME
[22] = tested on: Staphylococcus epidermidis; experiment: Antibacterial activity against Staphylococcus epidermidis; type: functional
[23] = Protein binding in plasma (unknown origin); type: ADME, cell-free; settings: read-out: PPB
[24] = Elimination half life in human
[25] = tested on: Streptococcus pneumoniae; experiment: Antibacterial activity against Streptococcus pneumoniae; type: functional
In short: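 MIC read per CLSI guidelines as the lowest concentration giving complete inhibition of visible growth. The main screen used strain D39. A further panel covered drug-sensitive, multidrug-resistant and optochin-resistant strains, including R6 carrying atpE point mutations G142C or G145A made by a PCR-based approach.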

[26] = tested on: Staphylococcus aureus; experiment: Antibacterial activity against Staphylococcus aureus; type: functional
[27] = tested on: Enterococcus faecalis; experiment: Antibacterial activity against Enterococcus faecalis; type: functional
[28] = Mitochondrial toxicity in human HepG2 cells assessed as reduction in cell viability after 24 hrs in presence of galactose by CellTiter-Glo assay; type: cell-based
In short: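 HepG2 cells are grown in DMEM supplemented with 10 mM galactose or 10 mM glucose and treated for 24 h. Viability is read by CellTiter-Glo luminescence. The CC90 is the concentration inhibiting 90% of cell viability, taken from dose–response curves. Oligomycin and tamoxifen serve as controls.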

[29] = Mitochondrial toxicity in human HepG2 cells assessed as reduction in cell viability after 24 hrs in presence of glucose by CellTiter-Glo assay; type: cell-based
In short: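 HepG2 cells grown in DMEM with 10 mM glucose, treated 24 h; viability read by CellTiter-Glo luminescence. Value is the concentration giving 90% loss of viability (CC90) from dose-response curves, top concentration 300 µM.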

[30] = tested on: Streptococcus pneumoniae; experiment: Antibacterial activity against amoxicillin/penicillin/erythromycin/ertapenem/moxifloxacin/cefotaxime-resistant Streptococcus pneumoniae TH2889 (6B) after 20 hrs by CLSI-based microdilution method; type: functional
[31] = tested on: Streptococcus pneumoniae; experiment: Bactericidal activity against Streptococcus pneumoniae D39 after 24 hrs; type: functional; settings: D39, 24 h
[32] = tested on: Streptococcus pneumoniae; experiment: Antibacterial activity against amoxicillin/penicillin/chloramphenicol/erythromycin/meropenem/cefotaxime-resistant Streptococcus pneumoniae TH2582 (19A) after 20 hrs by CLSI-based microdilution method; type: functional
[33] = tested on: Streptococcus pneumoniae; experiment: Antibacterial activity against amoxicillin/penicillin/cefotaxime/erythromycin/tetracycline-resistant Streptococcus pneumoniae TH2784 (19F) after 20 hrs by CLSI-based microdilution method; type: functional
[34] = tested on: Streptococcus pneumoniae D39; experiment: Inhibition of wild-type Streptococcus pneumoniae D39 ATP synthase atpE assessed as intracellular pH at 10 uM measured at 5 mins intervals by pH-sensitive GFP-based fluorescence assay (reference value: 7.34 +/- 0.04); type: cell-based
In short: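 S. pneumoniae D39 WT and isogenic atpE G142C or G145A mutants carry a plasmid-borne ratiometric pH-sensitive GFP biosensor. Cells are in PBS pH 7.2 with 10 mM glucose and are treated with compound, DMSO (0.5% v/v) or CCCP (10 µM). Intracellular pH is read immediately and at 5-min intervals. Two independent experiments, each in triplicate.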

[35] = tested on: Streptococcus pyogenes; experiment: Antibacterial activity against Streptococcus pyogenes; type: functional
[36] = tested on: Enterococcus faecium; experiment: Antibacterial activity against Enterococcus faecium; type: functional
[37] = tested on: Streptococcus pneumoniae; experiment: Antibacterial activity against penicillin/erythromycin/meropenem/tetracycline-resistant Streptococcus pneumoniae TH2863 (19F) after 20 hrs by CLSI-based microdilution method; type: functional
[38] = tested on: Streptococcus pneumoniae; experiment: Antibacterial activity against optochin-resistant Streptococcus pneumoniae R6 expressing atpE G142C mutant after 20 hrs by CLSI-based microdilution method; type: functional; settings: R6, 20 h
[39] = tested on: Streptococcus pneumoniae; experiment: Antibacterial activity against optochin-resistant Streptococcus pneumoniae R6 expressing atpE G145A mutant after 20 hrs by CLSI-based microdilution method; type: functional; settings: R6, 20 h
[40] = tested on: Streptococcus pneumoniae; experiment: Antibacterial activity against Streptococcus pneumoniae R6 after 20 hrs by CLSI-based microdilution method; type: functional; settings: R6, 20 h

Compound	half-life [3]	Tmax [4]	clearance [6]	AUC(0-t) [7]	AUC(0-t) [9]	Vd [10]	MIC [11]	half-life [12]	Tmax [13]	Cmax [14]	CC50 at 48 h [15]	metabolised at 1 h, 10 µM [16]	bioavailability [18]	Cmax [20]	CC90 at 24 h [28]	CC90 at 24 h [29]	other results
C/C=C1\C[N@]2CC[C@H]1C[C@H]2[C@H](O)c1ccnc2ccc(OC3CCC3)cc12	25.2 min	15 min	172 mL/min/kg	319 ng·h/mL	235 ng·h/mL	6.3 L/kg	1.4 µM (≈ 0.51 µg/mL)	41.4 min	1.98 min	521 ng/mL	59 µM	99.8%	13.6%	207 ng/mL			Drug metabolism [1]: Metabolite_Detected; Drug uptake [2]: Active; Drug metabolism [5]: Metabolite_Detected; Drug metabolism [8]: Metabolite_Detected; Drug uptake [17]: Active; Drug metabolism [19]: Metabolite_Detected
O[C@@H](c1cc(C(F)(F)F)nc2c(C(F)(F)F)cccc12)[C@H]1CCCCN1 [(S,R)-MEFLOQUINE]																	Cmax [21]: 50 ng/mL; MIC [22]: 16 µg/mL (≈ 42.3 µM); fraction unbound [23]: < 0.02; half-life [24]: 20 days; MIC [25]: 0.4 to 0.8 µg/mL (≈ 1.06 to 2.11 µM); MIC [26]: 16 µg/mL (≈ 42.3 µM); MIC [27]: 16 µg/mL (≈ 42.3 µM)
C/C=C1/CN2CC[C@H]1C[C@H]2[C@H](O)c1ccnc2ccc(O)cc12	67.2 min	4.98 min	207 mL/min/kg	442 ng·h/mL	190 ng·h/mL	20 L/kg	52 µM (≈ 16.1 µg/mL)	54.6 min	1.98 min	511 ng/mL	> 100 µM	89%	23.3%	619 ng/mL	300 µM	> 300 µM	MIC [30]: 128 µg/mL (≈ 412 µM); MBC [31]: 16 µg/mL (≈ 51.5 µM); MIC [32]: 64 µg/mL (≈ 206 µM); MIC [33]: 4 µg/mL (≈ 12.9 µM)
N#CC(C#N)=NNc1cccc(Cl)c1																	pH [34]: 5.43
OC(c1cc(C2C[C@H]3CC[C@@H]2CC3)nc2c(Cl)c(Cl)ccc12)C1CCCCN1 (stereo partly drawn)																	MIC [35]: 1.5 to 6.3 µg/mL (≈ 3.58 to 15 µM); MIC [22]: 1.5 to 6.3 µg/mL (≈ 3.58 to 15 µM); MIC [36]: 1.5 to 6.3 µg/mL (≈ 3.58 to 15 µM); MIC [25]: 0.08 to 1.25 µg/mL (≈ 0.191 to 2.98 µM); MIC [26]: 1.5 to 6.3 µg/mL (≈ 3.58 to 15 µM); MIC [27]: 1.5 to 6.3 µg/mL (≈ 3.58 to 15 µM)
CCOc1ccc2nccc([C@@H](O)[C@@H]3C[C@@H]4CCN3C[C@@H]4CC)c2c1 [ETHYLHYDROCUPREINE]	31.8 min	30 min	274 mL/min/kg	1570 ng·h/mL	144 ng·h/mL	12.7 L/kg	6 to 12 µM (≈ 2.04 to 4.09 µg/mL)	60 min	1.98 min	375 ng/mL	> 100 µM	87%	109%	639 ng/mL	300 µM	300 µM	MIC [30]: 2 µg/mL (≈ 5.87 µM); MIC [37]: 4 to 8 µg/mL (≈ 11.7 to 23.5 µM); MBC [31]: 4 µg/mL (≈ 11.7 µM); MIC [32]: 2 µg/mL (≈ 5.87 µM); MIC [38]: 64 µg/mL (≈ 188 µM); MIC [39]: 16 µg/mL (≈ 47 µM); MIC [33]: 2 µg/mL (≈ 5.87 µM); MIC [40]: 2 µg/mL (≈ 5.87 µM)
C/C=C1/C[N@]2CC[C@H]1C[C@H]2[C@H](O)c1ccnc2ccc(OC3CCC3)cc12	26.4 min	4.98 min	230 mL/min/kg	368 ng·h/mL	175 ng·h/mL	8.8 L/kg	0.7 µM (≈ 0.255 µg/mL)	42 min	1.98 min	399 ng/mL	65 µM		21%	331 ng/mL			
